Assay results reported in ChEMBL document CHEMBL1122760, “Synthesis and biological properties of some cyclic phosphotriesters derived from 2'-deoxy-5-fluorouridine” (1984).
Converted amounts (≈) assume the structure as drawn.

Columns and labels:
[1] = Ratio of ID50 for L1210/0 cell growth and ID50 for L1210/BdUrd cell growth.; type: functional
L1210 [2] = experiment: Dose inhibiting L1210/Br-dUrd murine leukemia cell proliferation by 50%; type: functional; conditions: Mus musculus, read-out: ID50 (the source's name)
In short: (§1)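 L1210 cells (5×10^4 per well) grown in Eagle's MEM with 10% inactivated fetal calf serum, 2 mM L-glutamine, 0.075% NaHCO3, then exposed to varying test compound concentrations for 48 h at 37 °C in humidified CO2 atmosphere; growth linear over this period. Cells counted by Coulter counter; ID50 = concentration reducing living cell number by 50%.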

L1210 [3] = experiment: Dose inhibiting L1210/0 murine leukemia cell proliferation by 50% in presence of 500 ug/mL of dCyd.; type: functional; conditions: Mus musculus, read-out: ID50 (the source's name)
L1210 [4] = experiment: Dose inhibiting L1210/0 murine leukemia cell proliferation by 50%; type: functional; conditions: Mus musculus, read-out: ID50 (the source's name); in short: as §1
L1210 [5] = experiment: Dose inhibiting L1210/0 murine leukemia cell proliferation by 50% in presence of 5 ug/mL of dThd.; type: functional; conditions: Mus musculus, read-out: ID50 (the source's name)
L1210 [6] = experiment: Dose inhibiting L1210/0 murine leukemia cell proliferation by 50% in presence of 125 ug/mL of dUrd.; type: functional; conditions: Mus musculus, read-out: ID50 (the source's name)
[7] = Ki/Km values of L1210/0 dTMP synthase for the compound was determined.
[8] = Ratio of ID50 upon addition of dThd to the ID50 upon addition of dUrd against the L1210/0 cell proliferation.; type: functional

With `O=c1[nH]c(=O)n([C@H]2C[C@H](O)[C@@H](COP3(=O)OCC(F)(F)CO3)O2)cc1F` the Ratio [1] was 807, the IC50 (L1210 [2]) was 2.42 µg/mL (≈ 6.02 µM) and the IC50 (L1210 [3]) was 0.036 µg/mL. It also gave an IC50 (L1210 [4]) of 0.003 µg/mL (≈ 0.00746 µM), an IC50 (L1210 [5]) of 270 µg/mL and an IC50 (L1210 [6]) of 0.048 µg/mL. The Ratio [7] was greater than 110 and the Ratio [8] was 5637.
For `O=c1[nH]c(=O)n([C@H]2C[C@H](O)[C@@H](COP(=O)(O)O)O2)cc1F` [5-FLUORODEOXYURIDYLATE], the Ratio [1] was 1215, the IC50 (L1210 [2]) was 2.43 µg/mL (≈ 7.45 µM) and the IC50 (L1210 [4]) was 0.002 µg/mL (≈ 0.00613 µM). It also gave an IC50 (L1210 [5]) greater than 100 µg/mL, an IC50 (L1210 [6]) of 0.044 µg/mL and a Ratio [7] of 0.0099. The Ratio [8] was greater than 2273.
`O=c1[nH]c(=O)n([C@H]2C[C@H](O)[C@@H](CO)O2)cc1F` [FLOXURIDINE] showed a Ratio [1] of 1750, an IC50 (L1210 [2]) of 1.75 µg/mL (≈ 7.11 µM) and an IC50 (L1210 [4]) of 0.001 µg/mL (≈ 0.00406 µM). The IC50 (L1210 [5]) was 34 µg/mL, the IC50 (L1210 [6]) was 0.02 µg/mL and the Ratio [7] was 66.5. The Ratio [8] was 1700.
For `O=c1[nH]c(=O)n([C@H]2C[C@H](O)[C@@H](COP3(=O)OCCCO3)O2)cc1F`, the Ratio [1] was 716, the IC50 (L1210 [2]) was 197 µg/mL (≈ 538 µM) and the IC50 (L1210 [3]) was 1.38 µg/mL. For the same compound, the IC50 (L1210 [4]) was 0.275 µg/mL (≈ 0.751 µM), the IC50 (L1210 [5]) was greater than 100 µg/mL and the IC50 (L1210 [6]) was 13.2 µg/mL. It also gave a Ratio [7] greater than 110 and a Ratio [8] greater than 7.58.
`O=c1[nH]c(=O)n([C@H]2C[C@H](O)[C@@H](COP3(=O)OCC(O)CO3)O2)cc1F` (stereo partly drawn) showed a Ratio [1] of 516, an IC50 (L1210 [2]) of 165 µg/mL (≈ 432 µM) and an IC50 (L1210 [3]) of 2.04 µg/mL. It also gave an IC50 (L1210 [4]) of 0.32 µg/mL (≈ 0.837 µM), an IC50 (L1210 [5]) greater than 1000 µg/mL and an IC50 (L1210 [6]) of 3.87 µg/mL. For the same compound, the Ratio [7] was greater than 60 and the Ratio [8] was greater than 258.
